Data set [1] in a line: Aqueous solubility of the compound at pH 7.4. The class given is physicochemical.
Data set [2] concerns the target T1, Histone deacetylase (Homo sapiens) (UniProt Q13547+O15379+Q9UBN7+Q92769+Q9UQL6+Q8WUI4+Q9BY41+Q96DB2+P56524+Q9UKV0+Q969S8). Nature of the data set: Inhibition of HDAC (unknown origin) at 0.1 uM. The class given is protein assay. In outline:
(§1)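 HeLa nuclear extract HDAC incubated with an acetylated-lysine substrate and inhibitor. Deacetylated substrate mixed with developer gives a fluorophore, read at ex/em 335/460 nm. Two-point screen at 0.1 and 1.0 µM, expressed as % inhibition. Triplicate determinations, averaged.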

In data set [3] the target is T1, Histone deacetylase (Homo sapiens). The data set can be described thus: Inhibition of HDAC (unknown origin) at 1 uM. The class given is protein assay. In outline:
as §1

Data set [4] concerns HCT-116. Nature of the data set: Cytotoxicity against human HCT116 cells after 5 days by Alamar Blue assay. It counts as functional, cell-based. Conditions: HCT-116, 120 h. In outline: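 Colon cancer HCT-116 cells were seeded in complete medium, and inhibitors were added after 24 h at 0.1–100 µM in quadruplicate. After 5 days, Alamar Blue was added and plates were incubated a further 4 h. Fluorescence was read at ex 530/em 590 nm. IC50 is the concentration giving 50% inhibition of proliferation.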
In general terms: Alamar Blue is a resazurin reagent that responds to reducing activity.

The target of data set [5] is Histone deacetylase. The data set can be described thus: Inhibition of HDAC in human HeLa cells assessed as deacetylation of substrate by fluorescence plate reader analysis. It counts as cell-based. In outline: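 Enzyme source: HeLa cell nuclear extract (partially purified HDAC). Extract incubated with an acetylated-lysine substrate in the presence of inhibitor; a developer then releases a fluorophore from the deacetylated substrate, read at ex/em 335/460 nm. IC50 is the concentration giving 50% inhibition of enzymatic activity, from triplicate runs averaged. SAHA and LAQ-xx were positive controls.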

In data set [6] the test system is HCT-116. The data set can be described thus: Antitumor activity against human HCT116 cells xenografted in CD1 mouse assessed as reduction in tumor volume at 50 mg/kg, po. The class given is functional. Set-up: scale not given: the % may be the effect or the level left. In outline:
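Female CD1 nude (nu/nu) athymic mice were dosed orally at 50 and 100 mg/kg for 21 days, n = 4 per group. Vehicle control was 0.5% CMC at 10 mL/kg. Read-out was tumor volume inhibition (TVI).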

≈ marks a conversion by molar mass, not a printed value.

For orientation: solubility means how much of the substance goes into solution per volume. The inhibition is the change of the read-out against control, counted positive when it falls. In data set [1], `CN(C(=O)CCc1ccccc1)c1ccc2sc(C(=O)NO)cc2c1` showed a solubility of 4 µg/mL (≈ 11.3 µM). Also, the inhibition in data set [2] is 27%; in data set [3], 67%.
By IC50 is commonly meant the midpoint of a concentration-inhibition curve. `N[C@H](C(=O)Nc1ccc2cc(C(=O)NO)sc2c1)c1ccccc1` had an IC50 in data set [4] of 0.77 µM. Besides, the inhibition in data set [2] was found to be 69%; in data set [3], 85%.
Regarding `O=C(NO)c1cc2ccc(COc3ccccc3F)cc2s1`, the results for the inhibition in data set [2] and in data set [3] were 22% and 58%, respectively.
With `N[C@@H](Cc1ccccc1)C(=O)Nc1ccc2cc(C(=O)NO)sc2c1`, in data set [4], the IC50 came to 5 µM. Besides, the inhibition in data set [2] is 54%; in data set [3] it was 81%.
As to `COc1cc2cc(C(=O)NO)sc2cc1C`, the IC50 in data set [5] was determined as 1.35 µM.
`O=C(CCc1ccccc1)Nc1ccc2cc(C(=O)NO)sc2c1` registered a solubility in data set [1] of 4 µg/mL (≈ 11.8 µM). The compound also registered an IC50 in data set [4] of 2.6 µM. The inhibition was found to be 42% in data set [2] and 76% in data set [3].
The compound `COc1cccc(CC(=O)Nc2ccc3cc(C(=O)NO)sc3c2)c1` had an IC50 in data set [4] of 0.6 µM. Also, the inhibition is 65% in data set [2] and 83% in data set [3].
With `O=C(Cc1ncc[nH]1)Nc1ccc2cc(C(=O)NO)sc2c1`, the inhibition in data set [2] is 24%; in data set [3], 78%.
In turn, `COc1ccc(CC(=O)Nc2ccc3cc(C(=O)NO)sc3c2)cc1` had a half-maximal inhibitory concentration (IC50) in data set [4] of 0.49 µM. Besides, the figures for the inhibition in data set [2] and in data set [3] were 75% and 84%, respectively.
In the case of `Cc1ccc2cc(C(=O)NO)sc2c1`, the IC50 in data set [5] worked out at 1.76 µM.
On to `O=C(CCc1ccccc1)Nc1ccc2sc(C(=O)NO)cc2c1`, for which the solubility in data set [1] amounted to 4 µg/mL (≈ 11.8 µM). For the same compound, the inhibition turned out to be 28% in data set [2] and 69% in data set [3].
`O=C(NCc1ccc2cc(C(=O)NO)sc2c1)c1ccccc1` came in with an IC50 in data set [4] of 0.25 µM. Moreover, the inhibition in data set [2] turned out to be 93%; in data set [3] it was 87%.
For the compound `O=C(NO)c1cc2ccc(COc3ccc(F)cc3)cc2s1`, the figures for the inhibition in data set [2] and in data set [3] were below 20% and 31%, respectively.
Regarding `O=C(NO)c1csc2ccccc12`, the IC50 in data set [5] worked out at 76.13 µM.
`O=C(NO)c1cc2ccc(NCc3ccccc3)cc2s1` displayed a solubility in data set [1] of 4 µg/mL (≈ 13.4 µM). Further, the IC50 in data set [4] came out at 1.3 µM. Also, the figures for the inhibition in data set [2] and in data set [3] were 58% and 79%, respectively.
Take `Cc1cc2sc(C(=O)NO)cc2cc1O`: the IC50 in data set [5] turned out to be 0.989 µM.
As to `O=C(Cc1ccncc1)Nc1ccc2sc(C(=O)NO)cc2c1`, in data set [1], the solubility is 4 µg/mL (≈ 12.2 µM). The IC50 in data set [4] was 8.6 µM. Further, the inhibition in data set [2] was found to be 49%; in data set [3], 78%.
For `CN(C)CCCC(=O)Nc1ccc2cc(C(=O)NO)sc2c1`, in that order: 1310 µg/mL (≈ 4080 µM), 2.4 µM, 50% and 79%.
With `O=C(NO)c1cc2ccccc2s1`, the IC50 in data set [5] amounted to 2.17 µM.
In data set [4], `CN(C)c1ccc(CC(=O)Nc2ccc3cc(C(=O)NO)sc3c2)cc1` registered an IC50 of 0.5 µM. In addition, the inhibition in data set [2] is 57%; in data set [3] it was 82%.
Take `O=C(NO)c1cc2ccc(COc3cccc(F)c3)cc2s1`: the inhibition was found to be 23% in data set [2] and 68% in data set [3].
In data set [1], `CN(C(=O)CCc1ccccc1)c1ccc2cc(C(=O)NO)sc2c1` came in with a solubility of 4 µg/mL (≈ 11.3 µM). Further, the inhibition in data set [2] worked out at 21%; in data set [3] it was 63%.
With `O=C(NO)c1cc2c(Cl)cccc2s1`, the IC50 in data set [5] was determined as 11.63 µM.
Compound `O=C(Cc1ccccn1)Nc1ccc2cc(C(=O)NO)sc2c1` returned a solubility in data set [1] of 4 µg/mL (≈ 12.2 µM). The compound also returned an IC50 in data set [4] of 0.48 µM. For the same compound, the inhibition is 59% in data set [2] and 78% in data set [3].
Take `O=C(NO)c1cc2sccc2s1`: the IC50 in data set [5] was 0.557 µM.
Take `N[C@H](CCc1ccccc1)C(=O)Nc1ccc2cc(C(=O)NO)sc2c1`: in data set [4], the 50% inhibitory concentration (IC50) was found to be 0.32 µM. The inhibition in data set [2] turned out to be 44%; in data set [3], 78%.
For the compound `COc1cccc2sc(C(=O)NO)cc12`, in data set [5], the IC50 amounted to 3.79 µM.
The compound `O=C(Cc1cccnc1)Nc1ccc2sc(C(=O)NO)cc2c1` yielded a solubility in data set [1] of 4 µg/mL (≈ 12.2 µM). The compound further displayed a 50% inhibitory concentration (IC50) in data set [4] of 17 µM. The compound further yielded an inhibition in data set [2] of 49%.
Compound `N[C@@H](CCc1ccccc1)C(=O)Nc1ccc2cc(C(=O)NO)sc2c1` showed an IC50 in data set [4] of 3.4 µM. Also, the values for the inhibition in data set [2] and in data set [3] were 71% and 85%, respectively.
For `O=C(NO)c1cc2ccc(CN(CCO)Cc3ccccc3)cc2s1`, in that order: 0.83 µM, 52% and 80%.
On to `O=C(NO)c1cc2cc(NCc3ccccc3)ccc2s1`, for which the solubility in data set [1] was 4 µg/mL (≈ 13.4 µM). Moreover, the inhibition came out at 28% in data set [2] and 68% in data set [3].
In data set [4], `O=C(NCc1ccc2cc(C(=O)NO)sc2c1)c1ccco1` gave an IC50 of 0.07 µM. Further, the results for the inhibition in data set [2] and in data set [3] were 89% and 92%, respectively.
Consider `N#Cc1cc2ccc(NC(=O)[C@H](N)c3ccccc3)cc2s1`, for which the inhibition in data set [2] and in data set [3] was below 20% throughout.
With `O=C(Cc1ccncc1)Nc1ccc2cc(C(=O)NO)sc2c1`, in data set [1], the solubility is 4 µg/mL (≈ 12.2 µM). Besides, the IC50 in data set [4] came out at 1.8 µM. Further, the inhibition in data set [2] was 66%; in data set [3], 84%.
Consider `O=C(NO)c1cc2ccc(CN(CCO)C(=O)Nc3ccccc3)cc2s1`, for which 1.4 µM corresponded to half-maximal inhibition in data set [4] (IC50). Besides, the inhibition was determined as 77% in data set [2] and 91% in data set [3].
`O=C(NO)c1cc2ccc(CN(CCO)c3ccccc3)cc2s1` yielded a half-maximal inhibitory concentration (IC50) in data set [4] of 1.7 µM. The inhibition amounted to 53% in data set [2] and 76% in data set [3].
For `O=C(NO)c1cc2cccc(Cl)c2s1`, the half-maximal inhibitory concentration (IC50) in data set [5] was determined as 2.91 µM.
In data set [1], `O=C(Cc1ccccn1)Nc1ccc2sc(C(=O)NO)cc2c1` came in with a solubility of 4 µg/mL (≈ 12.2 µM). Moreover, the inhibition came out at 39% in data set [2] and 74% in data set [3].
Consider `COc1ccccc1CC(=O)Nc1ccc2cc(C(=O)NO)sc2c1`, for which the IC50 in data set [4] stood at 0.55 µM. Further, the inhibition in data set [2] came out at 54%; in data set [3] it was 81%.
Compound `O=C(Cc1ccsc1)Nc1ccc2cc(C(=O)NO)sc2c1` registered a half-inhibitory concentration (IC50) in data set [4] of 0.11 µM. Moreover, the inhibition came out at 73% in data set [2] and 87% in data set [3].
On to `O=C(Cc1ccccc1)Nc1ccc2cc(C(=O)NO)sc2c1`, for which the solubility in data set [1] turned out to be 4 µg/mL (≈ 12.3 µM). Besides, in data set [6], the Activity was determined as 26%. In data set [4], it took 0.1 µM to reach half-maximal inhibition (IC50). For the same compound, the inhibition in data set [2] came out at 71%; in data set [3], 85%.
Take `O=C(NCc1ccc2cc(C(=O)NO)sc2c1)c1cccnc1`: the IC50 in data set [4] came out at 0.73 µM. For the same compound, the inhibition in data set [2] was 72%; in data set [3], 84%.
The like results for `O=C(Cc1ccccc1)NCc1ccc2cc(C(=O)NO)sc2c1` were, in that order, 1.2 µM, 60% and 88%.
On to `O=C(NO)c1cc2ccc(CSc3ccc(F)cc3)cc2s1`, for which the inhibition in data set [2] is below 20%; in data set [3], 24%.
As for `O=C(NO)c1cc2ccc(CN3CCc4ccccc4C3)cc2s1`, the IC50 in data set [4] is 1.3 µM. Besides, the inhibition came to 53% in data set [2] and 83% in data set [3].
For `O=C(Cc1ccc2c(c1)OCO2)Nc1ccc2cc(C(=O)NO)sc2c1`, the inhibition is 55% in data set [2] and 78% in data set [3].
In data set [1], `O=C(NO)c1cc2cc(NCCc3ccccc3)ccc2s1` displayed a solubility of 4 µg/mL (≈ 12.8 µM). In addition, the results for the inhibition in data set [2] and in data set [3] were 28% and 61%, respectively.
As to `O=C(Cc1ccccc1)Nc1ccc2sc(C(=O)NO)cc2c1`, in data set [1], the concentration in solution (solubility) came to 4 µg/mL (≈ 12.3 µM). In data set [4], this compound came in with an IC50 of 1.3 µM. The inhibition was determined as 48% in data set [2] and 82% in data set [3].
`N[C@H](Cc1ccccc1)C(=O)Nc1ccc2cc(C(=O)NO)sc2c1`: 0.34 µM corresponded to half-maximal inhibition in data set [4] (IC50). The inhibition in data set [2] was 41%; in data set [3] it was 77%.
With `O=C(NO)c1cc2ccsc2s1`, the IC50 in data set [5] is 1.08 µM.
As to `O=C(Cc1cccnc1)Nc1ccc2cc(C(=O)NO)sc2c1`, the solubility in data set [1] is 4 µg/mL (≈ 12.2 µM). In data set [4], this compound displayed an IC50 of 3 µM. Further, the inhibition in data set [2] is 62%; in data set [3], 83%.
`N[C@@H](C(=O)Nc1ccc2cc(C(=O)NO)sc2c1)c1ccccc1` came in with an IC50 in data set [4] of 0.5 µM. In addition, the values for the inhibition in data set [2] and in data set [3] were 70% and 85%, respectively.
In turn, `O=C(NO)c1cc2ccc(NCCc3ccccc3)cc2s1` gave a solubility in data set [1] of 4 µg/mL (≈ 12.8 µM). In addition, the inhibition in data set [2] is 32%; in data set [3], 73%.
Consider `Cc1ccc2cc(C(=O)NO)sc2c1F`, for which the IC50 in data set [5] was 0.458 µM.
On the same count and under the same terms, the figure for `O=C(NO)c1cc2cccc(C(F)(F)F)c2s1` is 9.19 µM.

(Values after ChEMBL document CHEMBL2401613, “Benzofused hydroxamic acids: useful fragments for the preparation of histone deacetylase inhibitors. Part 1: hit identification” (Bioorg Med Chem Lett, 2013).)
